A selection: hits, their analogues and other compounds. The true share with any hit is near 1.9%.
CTSL1 counter: cathepsin L1 inhibition, PFM18AAP counter-screen. recombinant F. hepatica cathepsin L1, Z-Leu-Arg-MCA fluorescence. inhibition, % at 5.96 µM. 300,000 tested, 0.49% active. AID 1906;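 active means inhibition above the mean of all tested compounds plus 3 SD, set per screening campaign, cut at about 17% in these data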;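 further: 0% = plate median of test compound wells and 100% = 1 µM Z-Phe-Ala-diazomethylketone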
T cell modulator: T cell immune modulators affecting CD8 T cell-vesicle binding | 2C CD8+ T cell-vesicle binding, flow cytometry; hits give low values | response (vesicle binding), % at 7 µM | 330,000 tested, 0.068% active | AID 2052;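 active means response, share of CD8 T cells binding vesicles, and their 90th percentile fluorescence all below set limits, cut at about 80% in these data, passing the limit was not always enough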;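 further: values below 100% mean blocked vesicle binding to the CD8+ T cells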
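Material: murine 2C transgenic CD8+ T lymphocytes / Also added: QL9-peptide-loaded Drosophila micro-vesicles bearing Ld, ICAM-1 and B7-1 / Schedule: binding step 1.5 h, 37 °C, antibody labelling 20 min, ice / Signal: flow cytometry, PE anti-B7-1 (FL2) versus Alexa647 anti-CD8 (FL8), PFA-fixed / Evaluation: percent CD8+ FL2 mean versus row control / Benchmarks: naked versus QL9-loaded vesicles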
IMP-1 inh: blocks Pseudomonas aeruginosa IMP-1 metallo-beta-lactamase; purified IMP-1, nitrocefin hydrolysis, epi-absorbance fluorescence; inhibition, % at 5.6 µM; 290,000 tested, 0.45% active; AID 1556;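 active means inhibition above the mean plus 3 SD of all compounds in the same screening run, cut at about 4.5% in these data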;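 further: 0% = IMP-1 with DMSO and 100% = DMSO wells lacking enzyme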
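System: purified IMP-1 / Input: IMP-1 dispensed at 0.2 nM / Medium: 50 mM HEPES pH 7.1, 50 µM ZnSO4, 0.05% Brij 35 / Timing: 15 min enzyme–compound preincubation, then 25 min nitrocefin reaction, 25 °C / Technique: plate fluorescence quenching by hydrolysis product, ex 480/em 530 nm / Repeats: singlicate testing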
p-CIP stab down: lowers stability of the mouse p/CIP coactivator protein. Q05BA5. AID 1984. F442A p/CIP-EGFP cells, EGFP fluorescence, 16 h. decrease of EGFP signal, % at 10 µM. 290,000 tested, 0.01% active;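 active means EGFP signal decrease of at least 30% at 10 µM or well 3 SD below plate mean, unless failing retest; inactive means the rest, including hits failing retest or dose response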
VIM-2 inhibitor: inhibitors of Pseudomonas aeruginosa VIM-2 metallo-beta-lactamase; 290,000 tested, 0.89% active; purified VIM-2, nitrocefin hydrolysis, epi-absorbance fluorescence; inhibition, % at 5.6 µM; AID 1527;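 active means inhibition above the mean of all tested compounds plus 3 SD, cutoff set per screening run, cut at about 7.5% in these data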;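 further: red hydrolysis product quenches plate fluorescence so inhibitors raise well fluorescence; 0% = enzyme with DMSO and 100% = DMSO without enzyme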
SUMO HTRF inh: SUMOylation inhibition | P63279 | HTRF SUMOylation assay, SAE1/SAE2 + UBC9, in vitro | inhibition, % at 35 µM | 290,000 tested, 0.36% active; in the data active means inhibition above about 50%, passing the limit was not always enough
* marks the source's active call; other numbers are inactive results; i = inactive; . = no result shown.

SMILES	CTSL1 counter	T cell modulator	IMP-1 inh	p-CIP stab down	VIM-2 inhibitor	SUMO HTRF inh
CC(CCc1ccccc1)NC(=O)c1ccc(Cl)nc1 (stereo not given)	17*	296	-2	0	-4	8
CC1(C)SC[C@H](C(=O)Nc2cccc(Cl)c2)N1C=O	11	52*	-4	-14	0	19
O=C1NC(=S)S/C1=C\c1cc2ccccc2nc1N1CCCCC1	1	290	-3	-13	0	55*
Cc1ccc(C2=N/C(=C\c3cccnc3)C(=O)O2)cc1	1	373	-3	-11	-8	10
CC(=O)c1ccc(C(=O)Nc2ccc3c(c2)C(=O)NC3=O)cc1	4	i	6.1*	-2	0	8
CCN(CC)c1ccc(C(=O)NNC(=O)CCl)cc1	58*	368	-2	12	1	-3
CC[C@H](C)[C@@H](CN[C@H](CCCCNC)CNC)NCC1CCCC1	-3	708	-3	-11	12*	16
CC(NC(=O)/C(C#N)=C/c1ccco1)c1ccccc1 (stereo not given)	36*	95	-3	-6	-3	-14
CCOC(=O)c1c(NC(=O)CCS(=O)(=O)c2ccccc2)sc2c1CC(C)(C)NC2(C)C	39*	268	-1	-20	2	10
O=C(/C=C/c1ccco1)NCc1ccccn1	17*	233	-4	1	-4	9
Cc1nc(/N=C\c2ccc(N(C)C)cc2)sc1C	-2	298	.	.	.	.
Cc1noc(C)c1CSc1ccccc1C(=O)N(C)CC(=O)Nc1cccc(F)c1	-2	253	.	.	.	.
Fc1ccc(CSc2ccc3nnc(-c4ccccn4)n3n2)cc1	0	997	-5	-5	9.3*	5
CCOC(=O)CSc1ccc2nnc(-c3cccs3)n2n1	4	415	-5	2	7	18
COc1ccccc1-c1nc(SCC(=O)NCC2CCCO2)c2c(=O)n(C)c(=O)n(C)c2n1 (stereo not given)	0	285	-1	-2	0	31
O=C(NC(=S)Nc1nc(-c2ccc([N+](=O)[O-])cc2)cs1)c1ccco1	5	370	62*	2	-5	3
Oc1ccc(C=Nc2ccc3ncccc3c2)c(O)c1	4	265	-4	-16	-4	65*
O=C(NN1C(=O)/C(=C/c2ccc(O)cc2)SC1=S)c1cccc(O)c1	20*	388	0	-251	2	4
Cc1ccccc1C(=O)N=c1c(C#N)cc2c(=O)n3cccc(C)c3nc2n1Cc1ccco1	-1	110	-2	-14	0	22
O=C(NCCS(=O)(=O)N1CCN(c2ccccc2F)CC1)c1ccc2c(c1)OCO2	-2	180	.	.	.	.
Cc1ccccc1C(=O)Nc1cccc(-c2ccc3nncn3n2)c1	3	320	-2	1	1	-5
O=C(c1ccc(Br)cc1)N(c1ccccn1)C1CCCCC1	-1	384	-3	12	0	-23
Cn1c(-c2ccc3c(c2)OCO3)cc(=O)c2ccccc21	0	216	-1	-5	0	34
CCOc1ccc(C(=O)c2ccccc2C(=O)O)cc1OCC	0	310	-1	2	0	6
CCOC(=O)c1ccc(N=Cc2nc3ccccc3n2C)cc1	1	293	-3	6	-8	3
CC12CCC(=O)N1C(C(=O)Nc1ccc(F)c(Cl)c1)CS2 (stereo not given)	5	301	.	.	.	.
COC(=O)c1ccc2c(c1O)C(=O)c1ccccc1C2=O	26*	100	-3	-7	1	37
COc1ccc(C2CC(c3cccs3)=NN2C(=O)CCl)cc1OC (stereo not given)	58*	354	-2	-1	-1	13
O=C(Nc1ccccc1N1CCOCC1)c1cccnc1Cl	-1	269	47*	-1	1	-1
